Measured values published in ChEMBL document CHEMBL2407055, “4-Substituted 2-Hydroxyisoquinoline-1,3(2H,4H)-diones as a Novel Class of HIV-1 Integrase Inhibitors” (ACS Med Chem Lett, 2013).
≈ marks a conversion by molar mass, not a printed value.

What was measured:
[1] = Cytotoxicity against human MT4 cells by MTT assay; type: cell-based
Procedure, shortened: (§1)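 Anti-HIV-1 activity was measured in MT-4 cells. EC50 is the concentration that cuts HIV-1-induced cytopathic effect by 50%. CC50 is the concentration that lowers MT-4 cell viability by 50%. The therapeutic index is CC50/EC50.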

[2] = system: Human immunodeficiency virus 1; assay: Antiviral activity against HIV1 3B infected in human MT4 cells assessed as inhibition of virus-induced cytopathic effect by MTT assay; type: functional, organism-based; details: Human immunodeficiency virus 1, 3B; procedure, shortened: as §1
[3] = biological target: Human immunodeficiency virus type 1 integrase (Human immunodeficiency virus 1) (UniProt Q7ZJM1); assay: Ratio of IC50 for strand transfer activity of HIV1 integrase to IC50 for HIV1 integrase overall inhibition
Chain of Human immunodeficiency virus type 1 integrase (Human immunodeficiency virus 1) (Q7ZJM1 as listed by the source): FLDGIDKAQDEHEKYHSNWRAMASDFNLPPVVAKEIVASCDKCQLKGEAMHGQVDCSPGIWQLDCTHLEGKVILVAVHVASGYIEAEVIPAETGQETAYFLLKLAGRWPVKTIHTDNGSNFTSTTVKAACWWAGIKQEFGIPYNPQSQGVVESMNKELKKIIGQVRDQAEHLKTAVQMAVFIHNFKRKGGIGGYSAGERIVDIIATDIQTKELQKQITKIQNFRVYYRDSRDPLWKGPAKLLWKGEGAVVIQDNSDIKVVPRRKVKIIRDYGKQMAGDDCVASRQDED

[4] = biological target: T1, Human immunodeficiency virus type 1 integrase (Human immunodeficiency virus 1, UniProt Q7ZJM1); assay: Inhibition of strand transfer activity of HIV1 integrase using pre-cleaved oligonucleotide as substrate after 1 hr by ELISA
T1 sequence (Q7ZJM1 whole entry): as the sequence (Q7ZJM1 as listed by the source) above

[5] = biological target: Human immunodeficiency virus type 1 reverse transcriptase (Human immunodeficiency virus 1, UniProt Q72547); assay: Inhibition of HIV1 recombinant reverse transcriptase RNase H activity after 10 mins
Procedure, shortened: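 In vitro assay of RT-associated RNase H function. IC50 is the concentration giving 50% inhibition of RNase H activity.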

[6] = biological target: T1, Human immunodeficiency virus type 1 integrase; assay: Inhibition of HIV1 integrase overall inhibition using 5'-digoxigenin-labeled 5'-GACCCTTTTAGTCAGTGTGGAAAATCTCTAGCAGT-3' as substrate after 1 hr by ELISA
[7] = Therapeutic index, ratio of CC50 for human MT4 cells to EC50 for HIV1 3B; type: cell-based; details: read-out: Ratio CC50/EC50; procedure, shortened: as §1
[8] = biological target: T1, Human immunodeficiency virus type 1 integrase; assay: Inhibition of 3'-processing activity of HIV1 integrase using 32P-5'-TGTGGAAAATCTCTAGCAGT-3' and 5'-ACTGCTAGAGATTTTCCACA-3' as substrate after 1 hr by ELISA
[9] = n-octanol-PBS partition coefficient, log D of the compound at pH 7.4; type: physicochemical
[10] = Aqueous solubility of the compound in PBS at pH 7.4; type: physicochemical
[11] = biological target: T1, Human immunodeficiency virus type 1 integrase; assay: Inhibition of HIV1 integrase binding to LEDGF
[12] = Protein binding in human plasma; type: ADME, cell-free; details: read-out: PPB

Ratio IC50 [3] | IC50 [4] | IC50 [5] | IC50 [6] | IC50 [8] | logD [9] | solubility [10] | IC50 [11] | fraction unbound [12] | Compound | CC50 [1] | EC50 [2] | selectivity ratio [7]
10 | 110 nM | 7310 nM | 10 nM | – | – | – | – | – | O=C(Nc1cccc(F)c1)C1C(=O)N(O)C(=O)c2ccccc21 (stereo not given) | 64000 nM | 2470 nM | 25.9
– | 30 nM | – | 80 nM | – | – | – | – | – | O=C(NCc1ccccc1)C1C(=O)N(O)C(=O)c2ccccc21 (stereo not given) | 130000 nM | 3120 nM | 41.7
– | 79000 nM | – | 199000 nM | – | – | – | – | – | O=C1NC(=O)C(C(=O)NCc2ccc(F)cc2)c2ccccc21 (stereo not given) | > 250000 nM | > 250000 nM | –
– | 1030 nM | – | 1190 nM | – | – | – | – | – | COc1ccc(CNC(=O)C2C(=O)N(O)C(=O)c3ccccc32)cc1 (stereo not given) | 118000 nM | 17600 nM | 6.7
– | – | – | – | – | – | – | – | – | Cc1nnc(C(=O)NC(C)(C)c2nc(C(=O)NCc3ccc(F)cc3)c(O)c(=O)n2C)o1 | > 8000 nM | – | –
– | 5600 nM | – | 5210 nM | – | – | – | – | – | CN(C(=O)C1C(=O)N(O)C(=O)c2ccccc21)c1ccccc1 (stereo not given) | 107000 nM | > 107000 nM | –
– | 307 nM | – | 235 nM | – | – | – | – | – | COc1ccc(CNC(=O)C2C(=O)N(O)C(=O)c3ccccc32)cc1OC (stereo not given) | 125000 nM | > 125000 nM | –
– | 84 nM | 14000 nM | 76 nM | – | – | – | – | – | Cc1ccc(CNC(=O)C2C(=O)N(O)C(=O)c3ccccc32)cc1 (stereo not given) | > 125000 nM | 5700 nM | > 22
– | 126 nM | 3850 nM | 495 nM | – | – | – | – | – | COc1ccc(CCNC(=O)C2C(=O)N(O)C(=O)c3ccccc32)cc1OC (stereo not given) | > 125000 nM | 70800 nM | > 1.8
– | 1120 nM | – | 800 nM | – | – | – | – | – | O=C(Nc1ccc(F)cc1)C1C(=O)N(O)C(=O)c2ccccc21 (stereo not given) | 114000 nM | 1750 nM | 65.4
10 | 572 nM | 520 nM | 35 nM | 2350 nM | – | – | – | – | O=C(NCc1ccc(O)cc1O)C1C(=O)N(O)C(=O)c2ccccc21 (stereo not given) | > 125000 nM | 7940 nM | > 16
– | 99 nM | 360 nM | 56 nM | 60 nM | 0.56 | 190 µM (≈ 62.4 µg/mL) | > 100000 nM | 0.001 | O=C(NCc1ccc(F)cc1)C1C(=O)N(O)C(=O)c2ccccc21 (stereo not given) | 202000 nM | 2340 nM | 86.3
– | > 250000 nM | – | > 250000 nM | – | – | – | – | – | CN1C(=O)c2ccccc2C(C(=O)NCc2ccc(F)cc2)C1=O (stereo not given) | > 250000 nM | > 250000 nM | –
10 | 254 nM | 630 nM | 35 nM | – | – | – | – | – | COc1ccc(CNC(=O)C2C(=O)N(O)C(=O)c3ccccc32)c(OC)c1 (stereo not given) | 60400 nM | 9240 nM | 6.5
– | 296 nM | 130 nM | 673 nM | – | – | – | – | – | O=C(NCCc1ccc(O)c(O)c1)C1C(=O)N(O)C(=O)c2ccccc21 (stereo not given) | 63000 nM | > 63000 nM | –
– | 730 nM | – | 310 nM | – | – | – | – | – | O=C(Nc1ccccc1)C1C(=O)N(O)C(=O)c2ccccc21 (stereo not given) | 106000 nM | 4950 nM | 21.3
– | 200 nM | – | 30 nM | – | – | – | – | – | O=C(NCCc1ccc(F)cc1)C1C(=O)N(O)C(=O)c2ccccc21 (stereo not given) | 124000 nM | 5080 nM | 24
10 | 277 nM | 16600 nM | 20 nM | 1580 nM | – | – | – | – | COc1ccc(NC(=O)C2C(=O)N(O)C(=O)c3ccccc32)cc1Cl (stereo not given) | 12300 nM | 3340 nM | 3.7
– | 258 nM | 900 nM | 205 nM | – | – | – | – | – | O=C(NCc1ccc(O)c(O)c1)C1C(=O)N(O)C(=O)c2ccccc21 (stereo not given) | 11000 nM | > 11000 nM | –
